Reference: ChEMBL document CHEMBL1158182, “Antifungal activity of chalcones: a mechanistic study using various yeast strains” (Eur J Med Chem, 2008)
Converted amounts (≈) assume the structure as drawn.

What was measured:
Format in all cases: functional
Ogataea angusta [1] = test: Antifungal activity against Hansenula polymorpha CD1 with ade1 leu2 cds1 genotype by agar dilution method
How it was run: (§1)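 H. polymorpha strains were tested by agar dilution on rich YPD agar at 37 °C. Compound stocks in 96% EtOH were mixed into the medium to give […]. Cells were suspended in water, serially diluted to 10^9, 10^7, 10^5 and 10^3 cells/ml, and applied to the agar with a metal replicator. MIC was read from growth.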

Saccharomyces cerevisiae [2] = test: Antifungal activity against haploid Saccharomyces cerevisiae Sigma 1278b by agar dilution method
How it was run: (§2)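 S. cerevisiae and K. lactis strains were tested by agar dilution on rich YPD agar at 30 °C. Compound stocks in 96% EtOH were added to the medium to give […]. Cells were suspended in water, serially diluted to 10^9–10^3 cells/ml, and plated with a metal replicator. MIC was read from growth.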

Ogataea angusta [3] = test: Antifungal activity against Hansenula polymorpha M4 with met4 genotype by agar dilution method; how it was run: as §1
Saccharomyces cerevisiae [4] = test: Antifungal activity against haploid Saccharomyces cerevisiae 2180 by agar dilution method; how it was run: as §2
Ogataea angusta [5] = test: Antifungal activity against Hansenula polymorpha MC1 with met2 cys1 genotype by agar dilution method; how it was run: as §1
Ogataea angusta [6] = test: Antifungal activity against Hansenula polymorpha AS1 with arg1 gsh2delta genotype by agar dilution method; how it was run: as §1
Ogataea angusta [7] = test: Antifungal activity against Hansenula polymorpha 2b with arg1 ade1 leu2 genotype by agar dilution method; how it was run: as §1
Kluyveromyces lactis [8] = test: Antifungal activity against Kluyveromyces lactis 1-6A with MATalpha uraA lys arg genotype by agar dilution method; how it was run: as §2
Ogataea angusta [9] = test: Antifungal activity against Hansenula polymorpha 2a with arg1 leu2 ura3 cys1 genotype by agar dilution method; how it was run: as §1
Saccharomyces cerevisiae [10] = test: Antifungal activity against haploid Saccharomyces cerevisiae YSH1170 by agar dilution method; how it was run: as §2
Ogataea angusta [11] = test: Antifungal activity against Hansenula polymorpha CRD2 with leu2 CDR2 genotype by agar dilution method; how it was run: as §1
Saccharomyces cerevisiae [12] = test: Antifungal activity against haploid Saccharomyces cerevisiae FY4 by agar dilution method; how it was run: as §2
Saccharomyces cerevisiae [13] = test: Antifungal activity against diploid Saccharomyces cerevisiae 29a by agar dilution method; how it was run: as §2
Saccharomyces cerevisiae [14] = test: Antifungal activity against haploid Saccharomyces cerevisiae 1169 by agar dilution method; how it was run: as §2
Ogataea angusta [15] = test: Antifungal activity against Hansenula polymorpha CD3 with ade1 leu2 cds3 genotype by agar dilution method; how it was run: as §1
Kluyveromyces lactis [16] = test: Antifungal activity against Kluyveromyces lactis 2-18B with MATalpha metA1 ura3 leu2 genotype by agar dilution method; how it was run: as §2
Ogataea angusta [17] = test: Antifungal activity against Hansenula polymorpha CD2 with ade1 leu2 cds2 genotype by agar dilution method; how it was run: as §1
Ogataea angusta [18] = test: Antifungal activity against Hansenula polymorpha R3 with rgh3 genotype by agar dilution method; how it was run: as §1
Ogataea angusta [19] = test: Antifungal activity against Hansenula polymorpha WT1 with ade1 ura3 genotype by agar dilution method; how it was run: as §1
Saccharomyces cerevisiae [20] = test: Antifungal activity against diploid Saccharomyces cerevisiae 1a by agar dilution method; how it was run: as §2
Kluyveromyces lactis [21] = test: Antifungal activity against Kluyveromyces lactis 2-19B with MATalpha ura lys arg genotype by agar dilution method; how it was run: as §2
Ogataea angusta [22] = test: Antifungal activity against Hansenula polymorpha D22 with arg1/arg1 ade1/ADE1 leu2/leu2 URA3/ura3 CYS1/cys1 genotype by agar dilution method; how it was run: as §1
Saccharomyces cerevisiae [23] = test: Antifungal activity against haploid Saccharomyces cerevisiae YSH1171 by agar dilution method; how it was run: as §2
Ogataea angusta [24] = test: Antifungal activity against Hansenula polymorpha M2 with met2 genotype by agar dilution method; how it was run: as §1
Saccharomyces cerevisiae [25] = test: Antifungal activity against haploid Saccharomyces cerevisiae 1S by agar dilution method; how it was run: as §2
Saccharomyces cerevisiae [26] = test: Antifungal activity against haploid Saccharomyces cerevisiae 10560-6B by agar dilution method; how it was run: as §2
Ogataea angusta [27] = test: Antifungal activity against Hansenula polymorpha WT2 with ade1 met6 genotype by agar dilution method; how it was run: as §1
Ogataea angusta [28] = test: Antifungal activity against Hansenula polymorpha AU05 with ade3 ura3 genotype by agar dilution method; how it was run: as §1
Saccharomyces cerevisiae [29] = test: Antifungal activity against diploid Saccharomyces cerevisiae PV-3 by agar dilution method
How it was run: (§3)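 MICs by agar dilution on rich YPD medium. Compounds were added from 96% EtOH stocks to give final agar concentrations of 20 to 50 (units as printed in the source). Cells were suspended in water, serially diluted to 10^9, 10^7, 10^5 and 10^3 cells/ml, and spotted onto agar with a metal replicator. Incubation was at 37 °C for H. polymorpha and 30 °C for S. cerevisiae.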

Ogataea angusta [30] = test: Antifungal activity against Hansenula polymorpha CTA1 with leu2 cat1 genotype by agar dilution method; how it was run: as §3
Saccharomyces cerevisiae [31] = test: Antifungal activity against haploid Saccharomyces cerevisiae D3C by agar dilution method; how it was run: as §3
Ogataea angusta [32] = test: Antifungal activity against Hansenula polymorpha WA1 with ade1 leu2 gsh1 genotype by agar dilution method; how it was run: as §3
Saccharomyces cerevisiae [33] = test: Antifungal activity against diploid Saccharomyces cerevisiae PV-2 by agar dilution method; how it was run: as §3

SMILES | MIC (Ogataea angusta [1]) [µg/mL] | MIC (Saccharomyces cerevisiae [2]) [µg/mL] | MIC (Ogataea angusta [3]) [µg/mL] | MIC (Saccharomyces cerevisiae [4]) [µg/mL] | MIC (Ogataea angusta [5]) [µg/mL] | MIC (Ogataea angusta [6]) [µg/mL] | MIC (Ogataea angusta [7]) [µg/mL] | MIC (Kluyveromyces lactis [8]) [µg/mL] | MIC (Ogataea angusta [9]) [µg/mL] | MIC (Saccharomyces cerevisiae [10]) [µg/mL] | MIC (Ogataea angusta [11]) [µg/mL] | MIC (Saccharomyces cerevisiae [12]) [µg/mL] | MIC (Saccharomyces cerevisiae [13]) [µg/mL] | MIC (Saccharomyces cerevisiae [14]) [µg/mL] | MIC (Ogataea angusta [15]) [µg/mL] | MIC (Kluyveromyces lactis [16]) [µg/mL] | MIC (Ogataea angusta [17]) [µg/mL] | MIC (Ogataea angusta [18]) [µg/mL] | MIC (Ogataea angusta [19]) [µg/mL] | MIC (Saccharomyces cerevisiae [20]) [µg/mL] | other results
COc1ccc(/C=C/C(=O)c2ccc(Cl)cc2)cc1 | > 40 | > 40 | > 40 | > 40 | > 40 | > 40 | > 40 | > 40 | > 40 | > 40 | > 40 | > 40 | > 40 | > 40 | > 40 | > 40 | > 40 | > 40 | > 40 | > 40 | MIC (Kluyveromyces lactis [21]): > 40 µg/mL; MIC (Ogataea angusta [22]): > 40 µg/mL; MIC (Saccharomyces cerevisiae [23]): > 40 µg/mL; MIC (Ogataea angusta [24]): > 40 µg/mL; MIC (Saccharomyces cerevisiae [25]): > 40 µg/mL; MIC (Saccharomyces cerevisiae [26]): > 40 µg/mL; MIC (Ogataea angusta [27]): > 40 µg/mL; MIC (Ogataea angusta [28]): > 40 µg/mL
O=C(/C=C/c1cccc(O)c1)c1ccccc1 [3-HYDROXY CHALCONE] | 25 (≈ 111 µM) | 25 (≈ 111 µM) | 30 (≈ 134 µM) | 25 (≈ 111 µM) | 20 (≈ 89.2 µM) | 20 (≈ 89.2 µM) | 25 (≈ 111 µM) | < 20 | 25 (≈ 111 µM) | 25 (≈ 111 µM) | 20 (≈ 89.2 µM) | 25 (≈ 111 µM) | 25 (≈ 111 µM) | 30 (≈ 134 µM) | 25 (≈ 111 µM) | < 20 | 25 (≈ 111 µM) | 20 (≈ 89.2 µM) | 35 (≈ 156 µM) | 25 (≈ 111 µM) | MIC (Saccharomyces cerevisiae [29]): 25 µg/mL (≈ 111 µM); MIC (Ogataea angusta [30]): 35 µg/mL (≈ 156 µM); MIC (Saccharomyces cerevisiae [31]): 25 µg/mL (≈ 111 µM); MIC (Ogataea angusta [32]): < 20 µg/mL; MIC (Kluyveromyces lactis [21]): < 20 µg/mL; MIC (Ogataea angusta [22]): 25 µg/mL (≈ 111 µM); MIC (Saccharomyces cerevisiae [23]): 20 µg/mL (≈ 89.2 µM); MIC (Saccharomyces cerevisiae [33]): 25 µg/mL (≈ 111 µM); MIC (Ogataea angusta [24]): 25 µg/mL (≈ 111 µM); MIC (Saccharomyces cerevisiae [25]): 25 µg/mL (≈ 111 µM); MIC (Saccharomyces cerevisiae [26]): 25 µg/mL (≈ 111 µM); MIC (Ogataea angusta [27]): 25 µg/mL (≈ 111 µM); MIC (Ogataea angusta [28]): 35 µg/mL (≈ 156 µM)
O=C(/C=C/c1ccccc1)c1ccc(Cl)cc1 | > 40 | > 40 | > 40 | > 40 | > 40 | > 40 | > 40 | > 40 | > 40 | > 40 | > 40 | > 40 | > 40 | > 40 | > 40 | > 40 | > 40 | > 40 | > 40 | > 40 | MIC (Kluyveromyces lactis [21]): > 40 µg/mL; MIC (Ogataea angusta [22]): > 40 µg/mL; MIC (Saccharomyces cerevisiae [23]): > 40 µg/mL; MIC (Ogataea angusta [24]): > 40 µg/mL; MIC (Saccharomyces cerevisiae [25]): > 40 µg/mL; MIC (Saccharomyces cerevisiae [26]): > 40 µg/mL; MIC (Ogataea angusta [27]): > 40 µg/mL; MIC (Ogataea angusta [28]): > 40 µg/mL
